# How the values were obtained:
# [1] = species on record: Mus musculus; assay: Compound was evaluated for anticonvulsant activity against maximal electric shock induced seizures; assay type: functional
# Outline: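 Male Carworth Farms number-one mice received the compound ip in 30% polyethylene glycol 400 before maximal electroshock testing, at several dose levels. The median effective dose (ED50) was obtained by the graphical method.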
# [2] = test system: Mus musculus; assay: Compound was evaluated for anticonvulsant activity against subcutaneous pentylenetetrazole-induced convulsions after 30 minutes at a dose of 300 mg/kg; assay type: functional
# Outline: (§1)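 Male Carworth Farms number-one mice were dosed ip in 30% PEG 400, at 30, 100 or 300 mg/kg (sometimes 600 mg/kg). Pentylenetetrazole, 85 mg/kg as a 0.5% solution, was injected subcutaneously in the posterior midline. Protection meant no episode of clonic spasms lasting at least 5 s during a 30-min observation period.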
# [3] = test system: Mus musculus; assay: Compound was evaluated for anticonvulsant activity against subcutaneous pentylenetetrazole-induced convulsions after 4 hr; C indicates no activity at 300 mg/kg.; assay type: functional, organism-based; design: dose 300 mg/kg; outline: as §1
# [4] = Compound was evaluated for anticonvulsant activity by rotarod procedure; assay type: ADME, organism-based; settings: mouse, in vivo
# Outline: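 Male Carworth Farms mice were dosed ip in 30% PEG 400 and then placed on a knurled plastic rod 1 in. in diameter, rotating at 6 rpm. Neurotoxicity was failure to stay on the rod for 1 min. TD50 was derived graphically.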
# [5] = test system: Mus musculus; assay: Compound was evaluated for toxicity by rotarod assay method after 4 hr; C indicates no activity at 300 mg/kg.; assay type: organism-based; design: dose 300 mg/kg; settings: in vivo
# Outline: (§2)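 Male Carworth Farms number-one mice received test compound intraperitoneally in 30% polyethylene glycol 400 at 30, 100 and 300 mg/kg, with 600 mg/kg in some cases. Neurological deficit was read at 30 min or 4 h after dosing on a 1-in.-diameter knurled plastic rod turning at 6 rpm. Toxicity was scored as failure to stay on the rod for 1 min.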
# [6] = Protective index is the ratio of TD50 to ED50; assay type: ADME; settings: for selectivity ratio: read-out: Protective index
# Outline: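 Protective index was calculated as rotorod TD50 divided by anti-MES ED50. Both were graphical median doses from ip dosing in 30% PEG 400 in male Carworth Farms mice.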
# [7] = test system: Mus musculus; assay: Compound was evaluated for anticonvulsant activity against maximal electric shock (MES) induced convulsions after 4 hr at a dose of 300 mg/kg; assay type: functional
# [8] = test system: Mus musculus; assay: Compound was evaluated for anticonvulsant activity against maximal electric shock (MES) induced convulsions after 30 minutes at a dose of 100 mg/kg; assay type: functional
# [9] = test system: Mus musculus; assay: Compound was evaluated for toxicity by rotarod assay method after 30 minutes at a dose of 300 mg/kg; assay type: organism-based; design: dose 300 mg/kg; settings: in vivo, 0.5 h; outline: as §2
# [10] = test system: Mus musculus; assay: Compound was evaluated for anticonvulsant activity against subcutaneous pentylenetetrazole-induced convulsions; assay type: functional; settings: sc; outline: as §1
# [11] = test system: Mus musculus; assay: Compound was evaluated for anticonvulsant activity against subcutaneous pentylenetetrazole-induced convulsions after 30 minutes; C indicates no activity at 300 mg/kg.; assay type: functional, organism-based; design: dose 300 mg/kg; outline: as §1
# [12] = test system: Mus musculus; assay: Compound was evaluated for toxicity by rotarod assay method after 30 minutes; C indicates no activity at 300 mg/kg.; assay type: organism-based; design: dose 300 mg/kg; settings: in vivo, 0.5 h; outline: as §2
# [13] = test system: Mus musculus; assay: Compound was evaluated for anticonvulsant activity against maximal electric shock (MES) induced convulsions after 30 minutes at a dose of 300 mg/kg; assay type: functional
# [14] = test system: Mus musculus; assay: Compound was evaluated for anticonvulsant activity against maximal electric shock (MES) induced convulsions after 4 hr; C indicates no activity at 300 mg/kg.; assay type: functional, organism-based; design: dose 300 mg/kg
# [15] = test system: Mus musculus; assay: Compound was evaluated for anticonvulsant activity against subcutaneous pentylenetetrazole-induced convulsions after 4 hr at a dose of 300 mg/kg; assay type: functional; outline: as §1
# [16] = test system: Mus musculus; assay: Compound was evaluated for anticonvulsant activity against subcutaneous pentylenetetrazole-induced convulsions after 4 hr; C is inactive at 300 mg/kg.; assay type: functional, organism-based; design: dose 300 mg/kg; outline: as §1
# [17] = test system: Mus musculus; assay: Compound was evaluated for anticonvulsant activity against subcutaneous pentylenetetrazole-induced convulsions after 30 minutes;C is inactive at 300 mg/kg.; assay type: functional, organism-based; design: dose 300 mg/kg; outline: as §1
# [18] = test system: Mus musculus; assay: Compound was evaluated for anticonvulsant activity against maximal electric shock (MES) induced convulsions after 30 minutes;C is inactive at 300 mg/kg.; assay type: functional, organism-based; design: dose 300 mg/kg
# [19] = test system: Mus musculus; assay: Compound was evaluated for anticonvulsant activity against maximal electric shock (MES) induced convulsions after 4 hr; C is inactive at 300 mg/kg.; assay type: functional, organism-based; design: dose 300 mg/kg
# [20] = test system: Mus musculus; assay: Compound was evaluated for toxicity by rotarod assay method after 4 hr; C is inactive at 300 mg/kg.; assay type: organism-based; design: dose 300 mg/kg; settings: in vivo; outline: as §2
# [21] = test system: Mus musculus; assay: Compound was evaluated for toxicity by rotarod assay method after 30 minutes; C is inactive at 300 mg/kg.; assay type: organism-based; design: dose 300 mg/kg; settings: in vivo, 0.5 h; outline: as §2
# [22] = test system: Mus musculus; assay: Compound was evaluated for toxicity by rotarod assay method after 30 minutes at a dose of 100 mg/kg; assay type: organism-based; design: dose 100 mg/kg; settings: in vivo, 0.5 h; outline: as §2
# [23] = test system: Mus musculus; assay: Compound was evaluated for anticonvulsant activity against maximal electric shock (MES) induced convulsions after 4 hr at a dose of 100 mg/kg; assay type: functional
# [24] = test system: Mus musculus; assay: Compound was evaluated for toxicity by rotarod assay method after 4 hr at a dose of 300 mg/kg; assay type: organism-based; design: dose 300 mg/kg; settings: in vivo; outline: as §2
# [25] = test system: Mus musculus; assay: Compound was evaluated for anticonvulsant activity against maximal electric shock (MES) induced convulsions after 30 minutes at a dose of 30 mg/kg; assay type: functional
# [26] = test system: Mus musculus; assay: Compound was evaluated for anticonvulsant activity against maximal electric shock (MES) induced convulsions after 30 minutes; C indicates no activity at 300 mg/kg.; assay type: functional, organism-based; design: dose 300 mg/kg
# [27] = test system: Mus musculus; assay: Compound was evaluated for anticonvulsant activity against maximal electric shock (MES) induced convulsions after 4 hr; E indicates no activity at 30 mg/kg.; assay type: functional, organism-based; design: dose 30 mg/kg
# [28] = test system: Mus musculus; assay: Compound was evaluated for anticonvulsant activity against subcutaneous pentylenetetrazole-induced convulsions after 4 hr; E indicates no activity at 30 mg/kg.; assay type: functional, organism-based; design: dose 30 mg/kg; outline: as §1
# [29] = test system: Mus musculus; assay: Compound was evaluated for toxicity by rotarod assay method after 4 hr; E indicates no activity at 30 mg/kg.; assay type: organism-based; design: dose 30 mg/kg; settings: in vivo; outline: as §2
# [30] = test system: Mus musculus; assay: Compound was evaluated for anticonvulsant activity against subcutaneous pentylenetetrazole-induced convulsions after 30 minutes; E indicates no activity at 30 mg/kg.; assay type: functional, organism-based; design: dose 30 mg/kg; outline: as §1
Compound,ED50 [1],Activity [2],Activity [3],TD50 [4],Toxicity [5],selectivity ratio [6],Activity [8],Activity [16],Activity [17],Activity [18],Activity [19],Toxicity [20],Toxicity [21],also measured
CC(NC(=O)c1ccccc1)c1ccc(N)cc1 (stereo not drawn),68.2 mg/kg,2,No activity at 300 mg/kg,190 mg/kg,No activity at 300 mg/kg,2.79,3,,,,,,,Protective index [6]: 1.51; Activity [7]: 2; Toxicity [9]: 2; ED50 [10]: 126 mg/kg
CCCC(NC(=O)c1ccc(N)cc1)c1ccccc1 (stereo not drawn),93.9 mg/kg,,No activity at 300 mg/kg,378 mg/kg,No activity at 300 mg/kg,4.03,3,,,,,,,Activity [11]: No activity at 300 mg/kg; Toxicity [12]: No activity at 300 mg/kg; Protective index [6]: 4.8; Activity [7]: 2; ED50 [10]: 78.8 mg/kg
CC(NC(=O)c1ccc(N)cc1)c1ccc(Cl)cc1 (stereo not drawn),,2,,,No activity at 300 mg/kg,,,,,,,,,Activity [13]: 2; Activity [14]: No activity at 300 mg/kg; Activity [15]: 2; Toxicity [12]: No activity at 300 mg/kg
CN(C)c1ccc(C(=O)NCCc2ccccc2)cc1,,,,,,,,No activity at 300 mg/kg,No activity at 300 mg/kg,No activity at 300 mg/kg,No activity at 300 mg/kg,No activity at 300 mg/kg,No activity at 300 mg/kg,
CNc1ccc(C(=O)NC(C)c2ccccc2)cc1 (stereo not drawn),,2,,,No activity at 300 mg/kg,,3,,,,,,,Activity [15]: 2; Toxicity [12]: No activity at 300 mg/kg; Activity [7]: 2
CC(NCc1cccc(N)c1)c1ccccc1 (stereo not drawn),32.4 mg/kg,,No activity at 300 mg/kg,49.7 mg/kg,No activity at 300 mg/kg,1.53,3,,,,,,,Activity [11]: No activity at 300 mg/kg; Activity [14]: No activity at 300 mg/kg; Toxicity [9]: 2
CCCCC(NC(=O)c1ccc(N)cc1)c1ccccc1 (stereo not drawn),73.7 mg/kg,2,No activity at 300 mg/kg,332 mg/kg,No activity at 300 mg/kg,,3,,,,,,,Protective index [6]: 2.06; Activity [7]: 2; Toxicity [9]: 2; ED50 [10]: 161 mg/kg
CCC(NC(=O)c1ccc(N)cc1)c1ccccc1 (stereo not drawn),54.3 mg/kg,2,,95.4 mg/kg,,1.76,3,,,,,,,Toxicity [22]: 3; Activity [15]: 2; Activity [23]: 3; Toxicity [24]: 2; ED50 [10]: 54.1 mg/kg
CC(NC(=O)c1ccc(N(C)C)cc1)c1ccccc1 (stereo not drawn),,,,,,,,No activity at 300 mg/kg,No activity at 300 mg/kg,No activity at 300 mg/kg,No activity at 300 mg/kg,No activity at 300 mg/kg,No activity at 300 mg/kg,
CC(=O)Nc1ccc(C(=O)NC(C)c2ccccc2)cc1 (stereo not drawn),,,,,,,,No activity at 300 mg/kg,No activity at 300 mg/kg,No activity at 300 mg/kg,No activity at 300 mg/kg,No activity at 300 mg/kg,No activity at 300 mg/kg,
Cc1ccc(C(C)NC(=O)c2ccc(N)cc2)cc1 (stereo not drawn),,,,,,,,No activity at 300 mg/kg,No activity at 300 mg/kg,No activity at 300 mg/kg,No activity at 300 mg/kg,No activity at 300 mg/kg,No activity at 300 mg/kg,
CC(NCc1ccc(N)cc1)c1ccccc1 (stereo not drawn),11.1 mg/kg,,No activity at 300 mg/kg,15.5 mg/kg,No activity at 300 mg/kg,1.4,,,,,,,,Activity [11]: No activity at 300 mg/kg; Activity [14]: No activity at 300 mg/kg; Toxicity [22]: 3; Activity [25]: 4
CCOC(=O)C(=O)Nc1ccc(C(=O)NC(C)c2ccccc2)cc1 (stereo not drawn),,,No activity at 300 mg/kg,,No activity at 300 mg/kg,,,,,,,,,Activity [11]: No activity at 300 mg/kg; Activity [14]: No activity at 300 mg/kg; Toxicity [9]: 2; Activity [26]: No activity at 300 mg/kg
CNc1ccc(C(=O)NCc2ccccc2)cc1,,,,,,,,No activity at 300 mg/kg,No activity at 300 mg/kg,No activity at 300 mg/kg,No activity at 300 mg/kg,No activity at 300 mg/kg,No activity at 300 mg/kg,
CC(NC(=O)c1ccc(CN(C)C)cc1)c1ccccc1 (stereo not drawn),13 mg/kg,,,34.3 mg/kg,,2.63,,,,,,,,Activity [27]: No activity at 30 mg/kg; Toxicity [22]: 3; Activity [28]: No activity at 30 mg/kg; Activity [25]: 4; Toxicity [29]: No activity at 30 mg/kg; Activity [30]: No activity at 30 mg/kg
CN(C)c1ccc(C(=O)Nc2ccccc2)cc1,,,,,,,,No activity at 300 mg/kg,No activity at 300 mg/kg,No activity at 300 mg/kg,No activity at 300 mg/kg,No activity at 300 mg/kg,No activity at 300 mg/kg,

# Reference: ChEMBL document CHEMBL1123783, “Synthesis and anticonvulsant activity of analogues of 4-amino-N-(1-phenylethyl)benzamide” (J Med Chem, 1987)
